Source: ChEMBL document CHEMBL2380292, “Discovery of SAR184841, a potent and long-lasting inhibitor of 11β-hydroxysteroid dehydrogenase type 1, active in a physiopathological animal model of T2D” (Bioorg Med Chem Lett, 2013)

Legend:
Mus musculus [1] = experiment: Ex vivo inhibition of 11beta-HSD1 in C57Bl/6J mouse subcutaneous fat at 30 mg/kg, po after 16 hrs; format: functional
Procedure, shortened: (§1)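 Mice given a single oral dose as a suspension in Tween 80/0.6% methylcellulose (0.5/99.5, v/v) at 10 mL/kg. At 2 h or 16 h post-dose, animals were killed by cervical dislocation and 50 mg liver and 200 mg subcutaneous fat were taken for 11β-HSD1 activity. Reactions were stopped with HCl 1 N/methanol (1/1). 3H-cortisone and 3H-cortisol were quantified by HPLC with flow scintillation detection.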

[2] = molecular target: 11-beta-hydroxysteroid dehydrogenase 1 (Mus musculus, UniProt P50172); experiment: Inhibition of mouse recombinant 11beta-HSD1 by scintillation proximity assay
Liver = experiment: Metabolic stability in mouse liver microsomes; format: ADME, Microsome
[3] = molecular target: 11-beta-hydroxysteroid dehydrogenase 1 (Rattus norvegicus, UniProt P16232); experiment: Inhibition of rat 11beta-HSD1
Mus musculus [4] = experiment: Ex vivo inhibition of 11beta-HSD1 in C57Bl/6J mouse liver at 30 mg/kg, po after 16 hrs; format: functional; procedure, shortened: as §1
[5] = Permeability across human Caco2 cells; format: ADME, cell-based; settings: Caco-2, read-out: permeability
Procedure, shortened: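 Permeability was measured with the compound alone and in the presence of the P-gp inhibitor elacridar, and expressed in 10^-7 cm/s.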

Liver microsomes [6] = experiment: Metabolic stability in rat liver microsomes; format: ADME, Microsome
Liver microsomes [7] = experiment: Metabolic stability in human liver microsomes; format: ADME, Microsome
Cytochrome P450 3A4 = Cytochrome P450 3A4 (Homo sapiens, UniProt P08684); experiment: Inhibition of CYP3A4 (unknown origin); format: ADME
Mus musculus [8] = experiment: Ex vivo inhibition of 11beta-HSD1 in C57Bl/6J mouse subcutaneous fat at 3 mg/kg, po after 16 hrs; format: functional; procedure, shortened: as §1
Mus musculus [9] = experiment: Ex vivo inhibition of 11beta-HSD1 in C57Bl/6J mouse liver at 3 mg/kg, po after 16 hrs; format: functional; procedure, shortened: as §1
Mus musculus [10] = experiment: Ex vivo inhibition of 11beta-HSD1 in C57Bl/6J mouse liver at 30 mg/kg, os after 2 hrs; format: functional; procedure, shortened: as §1
Mus musculus [11] = experiment: Ex vivo inhibition of 11beta-HSD1 in C57Bl/6J mouse subcutaneous fat at 30 mg/kg, os after 2 hrs; format: functional; settings: sc; procedure, shortened: as §1
[12] = molecular target: T1, 11-beta-hydroxysteroid dehydrogenase type 2 (Homo sapiens, UniProt P80365); experiment: Inhibition of human 11beta-HSD2
T1 sequence (P80365 whole entry): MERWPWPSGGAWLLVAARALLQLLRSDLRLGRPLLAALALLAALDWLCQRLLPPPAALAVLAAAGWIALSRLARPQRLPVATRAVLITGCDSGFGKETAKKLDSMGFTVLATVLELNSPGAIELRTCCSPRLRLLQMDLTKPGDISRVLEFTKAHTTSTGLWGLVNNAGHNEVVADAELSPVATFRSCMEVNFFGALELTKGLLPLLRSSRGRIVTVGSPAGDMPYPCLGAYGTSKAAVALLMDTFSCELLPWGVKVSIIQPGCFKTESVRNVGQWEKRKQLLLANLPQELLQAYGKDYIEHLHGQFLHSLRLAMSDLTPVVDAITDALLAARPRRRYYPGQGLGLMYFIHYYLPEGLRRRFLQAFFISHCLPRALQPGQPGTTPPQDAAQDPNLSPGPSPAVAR

Mus musculus [13] = experiment: Ex vivo inhibition of 11beta-HSD1 in C57Bl/6J mouse liver at 10 mg/kg, os after 2 hrs; format: functional; procedure, shortened: as §1
Mus musculus [14] = experiment: Ex vivo inhibition of 11beta-HSD1 in C57Bl/6J mouse subcutaneous fat at 10 mg/kg, os after 2 hrs; format: functional; settings: sc; procedure, shortened: as §1

Chain of 11-beta-hydroxysteroid dehydrogenase 1 (Mus musculus, UniProt P50172) (P50172 whole entry): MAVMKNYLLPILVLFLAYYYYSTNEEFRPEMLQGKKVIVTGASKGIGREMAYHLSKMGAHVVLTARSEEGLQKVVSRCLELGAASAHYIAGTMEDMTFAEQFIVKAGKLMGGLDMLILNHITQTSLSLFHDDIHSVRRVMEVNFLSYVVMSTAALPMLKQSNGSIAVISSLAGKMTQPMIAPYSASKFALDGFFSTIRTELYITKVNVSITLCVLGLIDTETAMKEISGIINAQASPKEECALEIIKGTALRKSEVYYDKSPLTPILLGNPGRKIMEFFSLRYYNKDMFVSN
Chain of Cytochrome P450 3A4 (P08684 whole entry): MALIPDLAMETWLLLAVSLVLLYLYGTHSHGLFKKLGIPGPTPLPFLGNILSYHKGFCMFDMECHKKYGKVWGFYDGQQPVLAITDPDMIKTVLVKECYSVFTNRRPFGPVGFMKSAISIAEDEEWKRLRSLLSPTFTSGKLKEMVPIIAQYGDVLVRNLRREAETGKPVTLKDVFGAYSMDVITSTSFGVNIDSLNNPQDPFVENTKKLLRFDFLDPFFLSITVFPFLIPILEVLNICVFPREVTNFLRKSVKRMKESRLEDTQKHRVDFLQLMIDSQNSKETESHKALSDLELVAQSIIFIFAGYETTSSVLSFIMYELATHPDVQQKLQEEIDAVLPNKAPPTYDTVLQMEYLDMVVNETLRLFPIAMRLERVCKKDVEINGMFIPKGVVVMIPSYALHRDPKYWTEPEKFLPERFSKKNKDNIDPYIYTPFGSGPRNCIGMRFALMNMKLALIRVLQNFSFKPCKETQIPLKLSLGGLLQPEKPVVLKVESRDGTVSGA
Chain of 11-beta-hydroxysteroid dehydrogenase 1 (Rattus norvegicus, UniProt P16232) (P16232 whole entry): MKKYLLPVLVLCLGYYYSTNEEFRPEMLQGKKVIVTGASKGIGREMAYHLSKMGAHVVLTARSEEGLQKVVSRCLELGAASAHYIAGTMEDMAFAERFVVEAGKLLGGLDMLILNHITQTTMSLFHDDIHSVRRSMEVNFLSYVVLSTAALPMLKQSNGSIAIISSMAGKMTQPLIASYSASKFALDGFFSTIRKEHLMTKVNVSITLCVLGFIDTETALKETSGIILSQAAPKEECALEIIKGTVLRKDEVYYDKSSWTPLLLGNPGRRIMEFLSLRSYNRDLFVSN

Row | Compound | inhibition in vivo at 30 mg/kg (Mus musculus [1]) | IC50 [2] | Stability (Liver) | IC50 [3] | inhibition in vivo at 30 mg/kg (Mus musculus [4]) | Papp [5] | Stability (Liver microsomes [6]) | Stability (Liver microsomes [7]) | IC50 (Cytochrome P450 3A4) | inhibition in vivo at 3 mg/kg (Mus musculus [8]) | inhibition in vivo at 3 mg/kg (Mus musculus [9]) | inhibition in vivo at 30 mg/kg (Mus musculus [10]) | inhibition in vivo at 30 mg/kg (Mus musculus [11]) | IC50 [12] | inhibition in vivo at 10 mg/kg (Mus musculus [13]) | inhibition in vivo at 10 mg/kg (Mus musculus [14])
1 | CS(=O)(=O)N1CCN(c2ccc(N3CCN(C(=O)N[C@H]4C5CC6CC4C[C@](O)(C6)C5)c4ccccc43)nc2)CC1 | 20% | 0.002 µM | 18% | 0.016 µM | 47% | 79 nm/s | 12% | 12% | > 30 µM |  |  |  |  |  |  | 
2 | CC(=O)N1CCN(c2ccc(N3CCN(C(=O)N[C@H]4C5CC6CC4C[C@](O)(C6)C5)c4ccccc43)nc2)CC1 | 0% |  | 14% | 0.065 µM | 0% | 10 nm/s | 18% | 5% | > 30 µM |  |  |  |  |  |  | 
3 | NC(=O)[C@]12CC3CC(C1)[C@@H](NC(=O)N1CCN(c4ccc(N5CCN(S(=O)(=O)C6CC6)CC5)cn4)c4ccccc41)C(C3)C2 | 50% | 0.008 µM | 18% | 0.009 µM | 75% | 4 nm/s | 31% | 1% | > 30 µM | > 50% | > 50% |  |  |  |  | 
4 | CC(C)(C)N1CCN(c2ccc(N3CCN(C(=O)N[C@H]4C5CC6CC4C[C@](O)(C6)C5)c4ccccc43)nc2)CC1 | 20% | 0.008 µM | 6% | 0.018 µM | 55% | 34 nm/s | 20% | 14% |  |  |  |  |  |  |  | 
5 | COc1ccc(-c2cnc(N3CCN(C(=O)N[C@H]4C5CC6CC4C[C@](OC(N)=O)(C6)C5)c4ccccc43)nc2)cc1 |  | 0.005 µM | 96% | 0.1 µM |  |  | 70% | 89% | > 10 µM |  |  |  |  |  |  | 
6 | COc1ccc(-c2cnc(N3CCN(C(=O)N4CCC(c5cn[nH]c5)C4)c4ccccc43)nc2)cc1 (centres undefined) |  |  |  | 0.6 µM |  |  |  |  | < 0.3 µM |  |  | 90% | 70% | > 10 µM |  | 
7 | CS(=O)(=O)N1CCN(c2ccc(N3CCN(C(=O)N[C@H]4C5CC6CC4C[C@](O)(C6)C5)c4ccccc43)cc2)CC1 | 55% | 0.001 µM | 9% | 0.114 µM | 80% | 194 nm/s | 17% | 2% | > 10 µM |  |  |  |  |  |  | 
8 | CS(=O)(=O)N1CCN(c2ccc(N3CCN(C(=O)N[C@H]4C5CC6CC4C[C@](C(N)=O)(C6)C5)c4ccccc43)cc2)CC1 | 30% | 0.005 µM | 22% | 0.024 µM | 55% | 30 nm/s | 26% | 3% | > 10 µM |  |  |  |  |  |  | 
9 | COc1ccc(-c2cnc(N3CCN(C(=O)N[C@H]4C5CC6CC4C[C@](C(N)=O)(C6)C5)c4ccccc43)nc2)cc1 |  | 0.036 µM | 27% | 0.07 µM |  | 182 nm/s | 32% | 49% | > 10 µM |  |  |  |  |  |  | 
10 | CS(=O)(=O)N1CCN(c2cnc(N3CCN(C(=O)N[C@H]4C5CC6CC4C[C@](O)(C6)C5)c4ccccc43)nc2)CC1 | 0% | 0.001 µM | 18% | 0.028 µM | 30% | 7 nm/s | 24% | 9% | > 10 µM |  |  |  |  |  |  | 
11 | COc1ccc(-c2cnc(N3CCN(C(=O)N[C@H]4C5CC6CC4C[C@](O)(C6)C5)c4ccccc43)nc2)cc1 |  | 0.015 µM | 21% | 0.11 µM |  | 248 nm/s | 33% | 41% | > 10 µM |  |  |  |  |  | 40% | 30%
12 | O=C(N[C@H]1C2CC3CC1C[C@](O)(C3)C2)N1CCN(c2ccc(N3CCN(S(=O)(=O)C4CC4)CC3)cn2)c2ccccc21 | 40% | 0.021 µM | 22% | 0.021 µM | 65% | 98 nm/s | 23% | 9% | > 10 µM |  |  |  |  |  |  | 
